Measured values: ChEMBL document CHEMBL4041508, “Synthesis and biological evaluation of chemical tools for the study of Dolichol Linked Oligosaccharide Diphosphatase (DLODP)” (Eur J Med Chem, 2017)
The source made the active and inactive calls. No cut-off for these calls is given here.

Columns and labels:
Homo sapiens [1] = species on record: Homo sapiens; test: Inhibition of DLODP in human HepG2 microsomal membrane assessed as reduction in [3H]OSP production at 50 mM using Glc3-0[3H]Man9-5GlcNAc2-PP-dolichol as substrate at pH 5.5 measured after 20 to 60 mins by scintillation counting; assay type: cell membranes
Homo sapiens [2] = species on record: Homo sapiens; test: Inhibition of DLODP in human HepG2 microsomal membrane assessed as reduction in [3H]OSP production at 3 mM using Glc3-0[3H]Man9-5GlcNAc2-PP-dolichol as substrate at pH 5.5 measured after 20 to 60 mins by scintillation counting; assay type: cell membranes
Homo sapiens [3] = species on record: Homo sapiens; test: Inhibition of DLODP in human Caco2 microsomes assessed as reduction in OSP production at higher concentration using Glc3-0[3H]Man9-5GlcNAc2-PP-dolichol as substrate measured after 20 to 60 mins by scintillation counting
Outline: (§1)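 Cells grown in RPMI 1640 with 10% fetal calf serum and 1% penicillin/streptomycin, plus 1% non-essential amino acids for Caco-2 TC7, for 8 days before total membrane preparation. Assay uses 20 µg membrane protein in standard mix (100 mM MES pH 5.5, 1 mM CoCl2, 0.1% NP-40) with added inhibitor, 37 °C. Radioactivity in OSP and neutral oligosaccharides separated by ion exchange, counted by scintillation.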

Homo sapiens [4] = species on record: Homo sapiens; test: Inhibition of DLODP in human HepG2 microsomes assessed as reduction in neutral oligosaccharide production at low concentration using Glc3-0[3H]Man9-5GlcNAc2-PP-dolichol as substrate measured after 20 to 60 mins by scintillation counting; outline: as §1
Homo sapiens [5] = species on record: Homo sapiens; test: Inhibition of DLODP in human Caco2 microsomes assessed as reduction in neutral oligosaccharide production at low concentration using Glc3-0[3H]Man9-5GlcNAc2-PP-dolichol as substrate measured after 20 to 60 mins by scintillation counting; outline: as §1
[6] = Inhibition of DLODP in human HepG2 microsomal membrane assessed as reduction in [3H]OSP production using Glc3-0[3H]Man9-5GlcNAc2-PP-dolichol as substrate at pH 5.5 measured after 20 to 60 mins by scintillation counting; assay type: cell membranes
Homo sapiens [7] = species on record: Homo sapiens; test: Inhibition of DLODP in human HepG2 microsomes assessed as reduction in OSP production at higher concentration using Glc3-0[3H]Man9-5GlcNAc2-PP-dolichol as substrate measured after 20 to 60 mins by scintillation counting; outline: as §1

| SMILES | inhibition (Homo sapiens [1]) | IC50 [6] | also measured |
| --- | --- | --- | --- |
| O=P(O)(O)CP(=O)(O)O |  |  | inhibition (Homo sapiens [2]): inactive |
| CC(=O)N[C@H]1[C@@H](O[P@@](=O)(O)O[P@@](=O)(O)OC[C@H]2O[C@@H](n3ccc(=O)[nH]c3=O)[C@H](O)[C@@H]2O)O[C@H](CO)[C@@H](O)[C@@H]1O |  |  | inhibition (Homo sapiens [2]): inactive |
| CCCOP(=O)(O)O |  |  | inhibition (Homo sapiens [2]): inactive |
| CC(C)O | Active |  |  |
| O=[N+]([O-])c1ccc(OP(=O)(O)O)cc1 [p-NITROPHENYLPHOSPHATE] |  | 4200 µM |  |
| CC(C)=CCC/C(C)=C/CC/C(C)=C/CC/C(C)=C/CC/C(C)=C/CC/C(C)=C/CC/C(C)=C/CC/C(C)=C/CC/C(C)=C/COP(=O)(O)OP(=O)(O)O |  | 4.7 µM |  |
| O=[N+]([O-])c1ccc(OP(=O)(O)Oc2ccc([N+](=O)[O-])cc2)cc1 |  | 1200 µM |  |
| CC(C)=CCC[C@H](C)CCOP(=O)(O)CP(=O)(O)O |  | 700 µM |  |

Second part, led by results:

| inhibition (Homo sapiens [1]) | IC50 [6] | SMILES | also measured |
| --- | --- | --- | --- |
| inactive |  | CO[C@H]1O[C@H](CO)[C@@H](O)[C@H](O)[C@@H]1O |  |
| < 10% |  | CC(=O)N[C@@H]1[C@@H](O)[C@H](O[C@@H]2O[C@H](CO)[C@@H](O)[C@H](O)[C@H]2NC(C)=O)[C@@H](CO)O[C@@H]1O |  |
| inactive |  | CC(=O)N[C@@H]1[C@@H](O)[C@H](O[C@@H]2O[C@H](CO)[C@H](O)[C@H](O)[C@H]2O)[C@@H](CO)O[C@@H]1O |  |
| inactive |  | CC(=O)N[C@@H]1[C@@H](O)[C@H](O)[C@@H](CO)O[C@@H]1O |  |
| 30% |  | CC(=O)N[C@@H]1[C@@H](O)[C@H](O[C@@H]2O[C@H](CO)[C@@H](O)[C@H](O)[C@@H]2O)[C@@H](CO)O[C@@H]1O |  |
| 10% |  | CO[C@@H]1O[C@H](CO)[C@@H](O)[C@H](O)[C@@H]1O |  |
|  | > 3000 µM | CC(=O)N[C@H]1[C@@H](OP(=O)(O)O)O[C@H](CO)[C@@H](O)[C@@H]1O | inhibition (Homo sapiens [3]): Active; inhibition (Homo sapiens [4]): Active; inhibition (Homo sapiens [5]): Active; inhibition (Homo sapiens [7]): Active |
| inactive |  | OC[C@H]1OC(O)[C@@H](O)[C@@H](O)[C@@H]1O (stereo not given in full) |  |
